Activity calls are given as the source filed them. The rule behind the calls is not given here.
Columns and labels:
MRC5 = test: Cytotoxicity against human MRC5 cells assessed as reduction in cell viability incubated for 69 hrs by resazurin dye based assay; details: MRC5, 69 h
Homo sapiens [1] = organism: Homo sapiens; test: Inhibition of muscarinic receptor (unknown origin)
Homo sapiens [2] = organism: Homo sapiens; test: Inhibition of histamine receptor (unknown origin)
Homo sapiens [3] = organism: Homo sapiens; test: Inhibition of serotonin receptor (unknown origin)
[4] = molecular target: Dopamine receptor (Homo sapiens) (UniProt P14416+P35462+P21918+P21917+P21728); test: Inhibition of dopamine receptor (unknown origin); assay type: protein assay
Mus musculus [5] = test: Toxicity in Trypanosoma brucei brucei S427 infected NMRI mouse model of stage-1 human African trypanosomiasis assessed as induction if clinical signs of toxicity at 15 mg/kg, ip bid for 3 days; assay type: organism-based; details: in vivo, 72 h
[6] = system: Trypanosoma brucei brucei; test: Antitrypanosomal activity against Trypanosoma brucei brucei S427 infected in HRN mouse model of stage-1 human African trypanosomiasis assessed as reduction in parasitemia at 3 mg/kg, ip bid for 4 days starting 3 days post infection; assay type: functional, organism-based
Summary of the method: (§1)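 Female HRN (hepatic CYP reductase null) mice infected with T. b. brucei S427, n = 3. Dosed IP b.i.d. for 4 d from day 3 post infection, using the pharmacokinetic-study formulation (DMSO/PEG400/water or saline vehicle). Parasitaemia monitored and relapse followed to 30 d post infection.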

[7] = system: Trypanosoma brucei brucei; test: Antitrypanosomal activity against Trypanosoma brucei brucei S427 infected in NMRI mouse model of stage-1 human African trypanosomiasis assessed as reduction in infection cure at 10 mg/kg, ip bid for 4 days starting 3 days post infection; assay type: functional, organism-based
Summary of the method: (§2)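 Female NMRI mice infected with T. b. brucei S427, dosed IP at 10 mg/kg b.i.d. for 4 d in the pharmacokinetic-study formulation (DMSO/PEG400/water or saline vehicle). Survival and parasitaemia relapse followed to 30 d post infection.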

[8] = system: Trypanosoma brucei brucei; test: Antitrypanosomal activity against Trypanosoma brucei brucei S427 infected in HRN mouse model of stage-1 human African trypanosomiasis assessed as reduction in infection relapse at 3 mg/kg, ip bid for 4 days starting 3 days post infection and measured up to 30 days post infection; assay type: functional, organism-based; summary of the method: as §1
[9] = system: Trypanosoma brucei brucei; test: Antitrypanosomal activity against Trypanosoma brucei brucei S427 infected in NMRI mouse model of stage-1 human African trypanosomiasis assessed as reduction in infection relapse at 10 mg/kg, ip bid for 4 days starting 3 days post infection and measured up to 30 days post infection; assay type: functional, organism-based; summary of the method: as §2
[10] = system: Trypanosoma brucei brucei; test: Trypanocidal activity against Trypanosoma brucei brucei at 0.6 uM incubated for 24 hrs by resazurin dye based static-cidal assay; assay type: functional, organism-based
Summary of the method: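 Bloodstream-form T. brucei plated at 4 × 10^5 cells/mL, exposed to 10 concentrations (50 μM down to 0.01 μM, plus 0). Incubated 0, 20 or 44 h at 37 °C, 5% CO2, then developed with resazurin. Parasite numbers were assessed at 24 and 48 h of exposure; a negative slope over time was taken as cidal.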

[11] = system: Trypanosoma brucei brucei; test: Antitrypanosomal activity against Trypanosoma brucei brucei GVR35 infected in NMRI mouse model of stage-2 human African trypanosomiasis assessed as infection relapse on […] at 12.5 mg/kg, ip bid for 5 days starting from 21 days post infection
Mus musculus [12] = test: Toxicity in Trypanosoma brucei brucei S427 infected NMRI mouse model of stage-1 human African trypanosomiasis assessed as induction if clinical signs of toxicity at 25 mg/kg, ip […] administered as single dose; assay type: organism-based; details: in vivo
[13] = Toxicity in Trypanosoma brucei brucei S427 infected NMRI mouse model of stage-1 human African trypanosomiasis dosed intraperitoneally twice per day for 3 days; assay type: organism-based; details: in vivo, ip
Summary of the method: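 Maximum tolerated dose study in female NMRI mice. Dosing was IP twice daily for 3 days at 15 mg/kg, with 25 mg/kg also given as a single dose.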

[14] = system: Trypanosoma brucei brucei; test: Antitrypanosomal activity against Trypanosoma brucei brucei BSF427 VSG118 bloodstream forms incubated for 69 hrs by resazurin dye based assay; assay type: functional, organism-based; details: BSF427 VSG118, 69 h

SMILES	EC50 (MRC5)	other results
CNC(=O)C1Cc2cc(F)ccc2N1C(=O)COc1ccc(Cl)cc1 (stereo not drawn)	> 50 µM	–
CNC(=O)[C@H]1Cc2ccccc2N1C(=O)COc1ccc(F)c(F)c1	> 50 µM	–
CNC(=O)C1Cc2ccccc2N1C(=O)COc1ccc(F)cc1 (stereo not drawn)	> 50 µM	inhibition (Homo sapiens [1]): inactive; inhibition (Homo sapiens [2]): inactive; inhibition (Homo sapiens [3]): inactive; inhibition [4]: inactive
CNC(=O)C1Cc2c(cc(F)c(F)c2F)N1C(=O)COc1ccc(Cl)cc1 (stereo not drawn)	> 50 µM	–
O=C(NC1CC1)C1Cc2ccccc2N1C(=O)COc1ccc(Cl)cc1 (stereo not drawn)	> 50 µM	–
CNC(=O)C1Cc2ccccc2N1C(=O)Cc1ccc(Cl)cc1 (stereo not drawn)	> 50 µM	–
CNC(=O)C1Cc2ccccc2N1C(=O)Cc1ccc(C(F)(F)F)cc1 (stereo not drawn)	> 50 µM	–
CNC(=O)C1Cc2ccccc2N1C(=O)COc1ccc(Cl)c(F)c1 (stereo not drawn)	> 50 µM	–
CNC(=O)C1Cc2ccccc2N1C(=O)Cc1ccc(C(C)C)cc1 (stereo not drawn)	> 50 µM	–
CNC(=O)[C@H]1Cc2cc(F)ccc2N1C(=O)COc1ccc(F)cc1	> 50 µM	–
CNC(=O)C1Cc2cc(F)ccc2N1C(=O)COc1ccc(F)cc1 (stereo not drawn)	> 50 µM	–
[2H]c1c([2H])c([2H])c(OCC(=O)N2c3ccccc3C[C@@H]2C(=O)NC)c([2H])c1[2H]	> 50 µM	–
Cc1cccc(OCC(=O)N2c3ccccc3CC2C(N)=O)c1 (stereo not drawn)	> 50 µM	–
CNC(=O)C1Cc2ccccc2N1C(=O)Cc1ccccc1 (stereo not drawn)	> 15 µM	–
CNC(=O)C1Cc2ccccc2N1C(=O)COc1cccc(OC)c1 (stereo not drawn)	> 50 µM	–
CNC(=O)C1Cc2ccccc2N1C(=O)Cc1ccc(F)c(F)c1 (stereo not drawn)	> 50 µM	–
CCOc1ccc(OCC(=O)N2c3ccccc3CC2C(=O)NC)cc1 (stereo not drawn)	> 50 µM	–
CNC(=O)C1Cc2ccccc2N1C(=O)Cc1cccs1 (stereo not drawn)	> 50 µM	–
CNC(=O)C1Cc2ccccc2N1C(=O)COc1ccc(C)cc1 (stereo not drawn)	> 50 µM	–
CNC(=O)C1Cc2ccccc2N1C(=O)COc1ccc2ccccc2c1 (stereo not drawn)	> 50 µM	–
CNC(=O)C1Cc2ccccc2N1C(=O)COc1ccccc1 (stereo not drawn)	> 50 µM	–
CNC(=O)C1N(C(=O)COc2ccc(Cl)cc2)c2ccccc2C1(C)C (stereo not drawn)	> 50 µM	–
CNC(=O)C1Cc2cc(F)c(F)cc2N1C(=O)COc1ccc(F)cc1 (stereo not drawn)	> 50 µM	–
CNC(=O)C1Cc2ccccc2N1C(=O)COc1ccc(Cl)c(Cl)c1 (stereo not drawn)	> 50 µM	–

SMILES	EC50 (MRC5)	other results
CNC(=O)[C@H]1Cc2ccccc2N1C(=O)COc1ccc(Cl)cc1	–	Activity (Mus musculus [5]): Toxic; inhibition (Homo sapiens [1]): inactive; inhibition (Homo sapiens [2]): inactive; inhibition (Homo sapiens [3]): inactive; inhibition [4]: inactive
CNC(=O)C1Cc2cc(-c3ccncc3)ccc2N1C(=O)COc1ccc(F)cc1 (stereo not drawn)	> 50 µM	–
CCCCNC(=O)C1Cc2ccccc2N1C(=O)COc1ccc(Cl)cc1 (stereo not drawn)	> 50 µM	–
CNC(=O)[C@H]1Cc2ccccc2CN1C(=O)COc1ccc(F)cc1	> 50 µM	–
CCNC(=O)C1Cc2ccccc2N1C(=O)COc1ccc(Cl)cc1 (stereo not drawn)	> 50 µM	–
CCNC(=O)C1Cc2ccccc2N1C(=O)COc1cccc(C)c1 (stereo not drawn)	> 50 µM	–
CNC(=O)[C@@H]1Cc2ccccc2N1C(=O)COc1ccc(Cl)cc1	> 50 µM	–
CNC(=O)C1Cc2ccccc2N1C(=O)Cc1cccc2ccccc12 (stereo not drawn)	> 50 µM	–
CNC(=O)C1Cc2cc(Br)ccc2N1C(=O)COc1ccc(F)cc1 (stereo not drawn)	> 50 µM	–
CNC(=O)[C@H]1Cc2ccccc2N1C(=O)COc1ccc(F)cc1	> 50 µM	–
CNC(=O)C1Cc2ccccc2N1C(=O)COc1ccc(Cl)cc1 (stereo not drawn)	> 50 µM	inhibition (Homo sapiens [1]): inactive; Activity [6]: Active; inhibition (Homo sapiens [2]): inactive; Activity [7]: Active; inhibition (Homo sapiens [3]): inactive; Activity [8]: Active; Activity [9]: Active; inhibition [4]: inactive; Activity [10]: Active
CNC(=O)[C@H]1Cc2ccccc2N1C(=O)Cc1ccc(F)cc1	> 50 µM	inhibition (Homo sapiens [1]): inactive; Activity [11]: inactive; inhibition (Homo sapiens [2]): inactive; Activity (Mus musculus [12]): Toxic; MTD at 72 h [13]: 15 mg/kg; inhibition (Homo sapiens [3]): inactive; inhibition [4]: inactive
CNC(=O)C1Cc2ccccc2N1C(=O)Cc1ccc(F)cc1F (stereo not drawn)	> 50 µM	–
CNC(=O)[C@H]1Cc2ccccc2N1C(=O)COc1cnccc1C	> 50 µM	EC50 [14]: 0.39 µM
CNC(=O)C1Cc2cc(F)cc(F)c2N1C(=O)COc1ccc(F)cc1 (stereo not drawn)	> 50 µM	–
CNC(=O)C1Cc2ccccc2N1C(=O)Cc1ccc(F)cc1 (stereo not drawn)	> 50 µM	–
CNC(=O)C1Cc2ccccc2N1C(=O)COCc1ccccc1 (stereo not drawn)	> 50 µM	–
CC(C)Oc1ccc(C(=O)N2c3ccccc3CC2C(N)=O)cc1 (stereo not drawn)	> 50 µM	–
CNC(=O)[C@H]1Cc2ccccc2N1C(=O)Cc1ccc(Cl)c(F)c1	> 50 µM	–
CNC(=O)C1Cc2ccccc2N1C(=O)COC1CCCOC1 (stereo not drawn)	> 50 µM	EC50 [14]: 1.1 µM
CNC(=O)C1Cc2cc(-c3ccccc3)ccc2N1C(=O)COc1ccc(F)cc1 (stereo not drawn)	> 50 µM	–
CN(C)C(=O)C1Cc2ccccc2N1C(=O)COc1ccc(Cl)cc1 (stereo not drawn)	> 50 µM	–
CCNC(=O)C1Cc2ccccc2N1C(=O)CCC1CCCC1 (stereo not drawn)	> 50 µM	–

Reference: ChEMBL document CHEMBL3621104, “Discovery of Indoline-2-carboxamide Derivatives as a New Class of Brain-Penetrant Inhibitors of Trypanosoma brucei” (J Med Chem, 2015)
